Test results: ChEMBL document CHEMBL3774342, “Indole Based Weapons to Fight Antibiotic Resistance: A Structure-Activity Relationship Study” (J Med Chem, 2016)
pIC50: −log10 of the molar value. ≈ marks a conversion by molar mass, not a printed value. Calls of active or inactive are those of the source. The calls are words filed in the database; no cut-off is given here.

Assays:
[1] = biological target: T1, Quinolone resistance protein NorA (Staphylococcus aureus) (UniProt P0A0J7); assay: Inhibition of NorA efflux pump in Staphylococcus aureus 1199B assessed as reduction in EtBr efflux at 50 uM incubated for 20 mins measured for 5 mins by real-time fluorometric analysis
T1 sequence (whole entry): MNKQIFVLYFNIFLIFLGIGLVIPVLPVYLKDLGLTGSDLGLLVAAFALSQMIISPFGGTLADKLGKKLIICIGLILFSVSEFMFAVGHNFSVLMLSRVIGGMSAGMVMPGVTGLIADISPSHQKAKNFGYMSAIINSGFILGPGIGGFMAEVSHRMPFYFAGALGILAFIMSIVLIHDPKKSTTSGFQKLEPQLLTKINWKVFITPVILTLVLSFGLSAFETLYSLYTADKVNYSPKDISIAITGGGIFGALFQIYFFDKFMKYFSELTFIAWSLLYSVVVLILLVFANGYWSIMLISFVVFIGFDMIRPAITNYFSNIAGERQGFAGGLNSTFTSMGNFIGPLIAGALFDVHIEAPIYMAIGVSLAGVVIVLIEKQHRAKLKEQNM
Outline: (§1)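 SA-1199B (norA-overexpressing) grown overnight in cation-supplemented Mueller-Hinton broth, diluted 25-fold and grown at 35 °C to OD600 0.7–0.8. Loaded with EtBr 25 µM plus CCCP 100 µM (final), then resuspended in fresh broth. Fluorescence read at ex 485/em 645 nm for 5 min, ± compound. Efflux inhibition in % relative to untreated cells; screened at 50 µM. IC50 from concentration series; triplicate, two technical replicates each.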

Staphylococcus aureus [2] = assay: Antimicrobial activity against Staphylococcus aureus 1199B by microdilution method; format: functional
Outline: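 MIC by broth microdilution following CLSI guidelines against S. aureus SA-1199B, a strain that overexpresses norA. Run on compounds giving at least 80% EtBr efflux inhibition and on selected weaker ones.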

[3] = Metabolic stability in human liver microsomes assessed as compound remaining after at 10 uM preincubated for 5 mins followed by NADPH addition measured after 30 mins by HPLC-MS/MS analysis; format: ADME; details: read-out: Stability
Outline: (§2)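 Human liver microsomes at 0.5 mg protein/ml in 100 mM potassium phosphate pH 7.4. Substrate at 10 µM final, pre-incubated 5 min at 37 °C with shaking, then started with 1 mM NADPH. Quenched at 0 and 30 min with cold acetonitrile containing labetalol internal standard. Spun 12000 g, 5 min, 4 °C; supernatant analysed by UHPLC C18 HPLC-MS/MS.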

Staphylococcus aureus [4] = assay: Inhibition of NorA efflux pump A116E GrlA mutant in Staphylococcus aureus 1199B assessed as potentiation of ciprofloxacin-mediated antibacterial activity at 3.13 ug/ml relative to control
[5] = biological target: T1, Quinolone resistance protein NorA (Staphylococcus aureus); assay: Inhibition of NorA efflux pump in Staphylococcus aureus 1199 assessed as potentiation of ciprofloxacin-mediated antibacterial activity
[6] = biological target: T2, Quinolone resistance protein NorA (Staphylococcus aureus, UniProt P0A0J7); assay: Inhibition of NorA efflux pump in Staphylococcus aureus 1199B assessed as reduction in EtBr efflux incubated for 20 mins measured for 5 mins by real-time fluorometric analysis; outline: as §1
T2 sequence (P0A0J7 whole entry): T1 sequence (whole entry)

Liver microsome [7] = assay: Drug metabolism in human liver microsomes assessed as ethyl 2-methyl-5-(3-(piperazin-1-yl)propoxy)-1H-indole-3-carboxylate formation at 10 uM preincubated for 5 mins followed by NADPH addition measured after 30 mins by HPLC-MS/MS analysis; format: ADME; details: 0.5 h; outline: as §2
Liver microsome [8] = assay: Drug metabolism in human liver microsomes assessed as 1-benzyl-2-methyl-5-(3-(piperazin-1-yl)propoxy)-1H-indole-3-carboxylic acid formation at 10 uM preincubated for 5 mins followed by NADPH addition measured after 30 mins by HPLC-MS/MS analysis; format: ADME; details: 0.5 h; outline: as §2
[9] = Solubility of the compound in D2O solution at 25 degC by 1H NMR analysis; format: physicochemical
Outline: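 1H NMR in D2O at 25 °C with TSP internal standard, following a literature procedure.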

Liver microsome [10] = assay: Drug metabolism in human liver microsomes assessed as ethyl 2-Methyl-5-(3-(piperidin-1-yl)propoxy)-1H-indole-3-carboxylate formation at 10 uM preincubated for 5 mins followed by NADPH addition measured after 30 mins by HPLC-MS/MS analysis; format: ADME; details: 0.5 h; outline: as §2
Liver microsome [11] = assay: Drug metabolism in human liver microsomes assessed as ethyl 1-(2-hydroxybenzyl)-2-methyl-5-(3-(piperidin-1-yl)propoxy)-1H-indole-3-carboxylate formation at 10 uM preincubated for 5 mins followed by NADPH addition measured after 30 mins by HPLC-MS/MS analysis; format: ADME; details: 0.5 h; outline: as §2
Liver microsome [12] = assay: Drug metabolism in human liver microsomes assessed as N-dealkylated M-68 formation at 10 uM preincubated for 5 mins followed by NADPH addition measured after 30 mins by HPLC-MS/MS analysis; format: ADME; details: 0.5 h; outline: as §2
Liver microsome [13] = assay: Drug metabolism in human liver microsomes assessed as N-dealkylated M-90 formation at 10 uM preincubated for 5 mins followed by NADPH addition measured after 30 mins by HPLC-MS/MS analysis; format: ADME; details: 0.5 h; outline: as §2
Liver microsome [14] = assay: Drug metabolism in human liver microsomes assessed as 1-Benzyl-2-methyl-5-(3-(piperidin-1-yl)propoxy)-1H-indole-3-carboxylic acid formation at 10 uM preincubated for 5 mins followed by NADPH addition measured after 30 mins by HPLC-MS/MS analysis; format: ADME; details: 0.5 h; outline: as §2
Liver microsome [15] = assay: Drug metabolism in human liver microsomes assessed as ethyl 2-methyl-5-(2-(piperazin-1-yl)ethoxy)-1H-indole-3-carboxylate formation at 10 uM preincubated for 5 mins followed by NADPH addition measured after 30 mins by HPLC-MS/MS analysis; format: ADME; details: 0.5 h; outline: as §2
Liver microsome [16] = assay: Drug metabolism in human liver microsomes assessed as 1-benzyl-2-methyl-5-(2-(piperazin-1-yl)ethoxy)-1H-indole-3-carboxylic acid formation at 10 uM preincubated for 5 mins followed by NADPH addition measured after 30 mins by HPLC-MS/MS analysis; format: ADME; details: 0.5 h; outline: as §2
Liver microsome [17] = assay: Drug metabolism in human liver microsomes assessed as ethyl 5-(3-aminopropoxy)-2-methyl-1H-indole-3-carboxylate formation at 10 uM preincubated for 5 mins followed by NADPH addition measured after 30 mins by HPLC-MS/MS analysis; format: ADME; details: 0.5 h; outline: as §2
Liver microsome [18] = assay: Drug metabolism in human liver microsomes assessed as 5-(3-aminopropoxy)-1-benzyl-2-methyl-1H-indole-3-carboxylic acid formation at 10 uM preincubated for 5 mins followed by NADPH addition measured after 30 mins by HPLC-MS/MS analysis; format: ADME; details: 0.5 h; outline: as §2

Compound | inhibition [1] [%] | MIC (Staphylococcus aureus [2]) [µg/mL] | remaining at 0.5 h, 10 µM [3] [%] | fold change (FC) (Staphylococcus aureus [4]) | inhibition [5] | pIC50 [6] | Drug metabolism (Liver microsome [7]) | Drug metabolism (Liver microsome [8]) | solubility [9] [µM] | Drug metabolism (Liver microsome [10]) | Drug metabolism (Liver microsome [11]) | Drug metabolism (Liver microsome [12]) | Drug metabolism (Liver microsome [13]) | Drug metabolism (Liver microsome [14]) | Drug metabolism (Liver microsome [15]) | Drug metabolism (Liver microsome [16]) | Drug metabolism (Liver microsome [17]) | Drug metabolism (Liver microsome [18])
CCOC(=O)c1c(C)n(Cc2ccccc2)c2ccc(OCCCN3CCNCC3)cc12 | 100 | 100 (≈ 230 µM) | 82 | 4 | inactive | 4.90 | metabolite_detected | metabolite_detected | 20 (≈ 8.71 µg/mL) |  |  |  |  |  |  |  |  | 
CCOC(=O)c1c(C)n(Cc2ccccc2OC)c2ccc(OCCCN3CCCCC3)cc12 | 87.9 | > 100 | 66 |  |  | 5.30 |  |  | 25 (≈ 11.6 µg/mL) | metabolite_detected | metabolite_detected |  |  |  |  |  |  | 
CCOC(=O)c1c(C)n(Cc2ccccc2)c2ccc(OCC(F)CN3CCCCC3)cc12 (stereo not drawn) | 96.7 | > 100 | 52 |  |  | 5.29 |  |  | 20 (≈ 9.05 µg/mL) |  |  | metabolite_detected | metabolite_detected |  |  |  |  | 
CCOC(=O)c1c(C)n(Cc2ccccc2)c2ccc(OCCCN3CCCCC3)cc12 | 98.5 | > 100 | 76 |  |  | 5.22 |  |  | 23 (≈ 10 µg/mL) | metabolite_detected |  |  |  | metabolite_detected |  |  |  | 
CCOC(=O)c1c(C)n(Cc2ccccc2)c2ccc(OCCN3CCNCC3)cc12 | 99.2 | > 100 | 72 | 4 | inactive | 4.81 |  |  | 190 (≈ 80.1 µg/mL) |  |  |  |  |  | metabolite_detected | metabolite_detected |  | 
CCOC(=O)c1c(C)n(Cc2ccccc2)c2ccc(OCCCN)cc12 | 100 | > 100 | 87 | 4 | inactive | 4.90 |  |  | 17 (≈ 6.23 µg/mL) |  |  |  |  |  |  |  | metabolite_detected | metabolite_detected
